Data taken from paper PMC2818593 (Cancer prevention research (Philadelphia, Pa.), 2010).
Values joined by “and” are separate entries in the source; they are usually repeats but may differ in a detail not shown here. Identical values can stand only once. Like-named read-outs stand apart in the source and are kept apart here.

Assays:
H4IIE cells = experiment: GSH levels in H4IIE rat hepatoma cells; type: cell-based; conditions: 24 h
Outline: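 H4IIE rat hepatoma cells grown in MEM with 10% heat-inactivated FBS, non-essential amino acids and 1 mM pyruvate at 37 °C, 5% CO2. 3 × 10^6 cells exposed 24 h to 10–160 µM test compound (DMSO 0.5% final as control), then lysed in pH 7.0 phosphate/EDTA. Total GSH measured by enzymatic recycling on 1 µg protein (Bradford), expressed as fold over control. Two-sided tests, p < 0.05.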

[1] = tested on: quinone reductase-1 (QR-1); experiment: QR-1 activity in rat tissues after dietary ILG; type: in vivo
[2] = Quantification of ILG in rat plasma and tissues by LC-MS-MS; type: in vivo
GSH = GSH level in rat tissues after dietary ILG; type: in vivo; conditions: 10.0 g/kg diet; liver, colon, mammary gland
[3] = tested on: QR-1 activity in mouse Hepa 1c1c7 cells; conditions: cited from earlier work
[4] = tested on: glutathione S-transferase (GST); experiment: GST activity in rat tissues after dietary ILG; type: in vivo; conditions: 10.0 g/kg diet; liver, colon, mammary gland
[5] = tested on: DMBA-induced mammary tumors; conditions: preliminary study, 5.0 g/kg diet, cited from earlier work
[6] = tested on: carcinogen-treated mouse mammary organ culture; conditions: at 10 µg/mL; cited from earlier work
[7] = tested on: DMBA-induced mammary tumors; experiment: DMBA-induced mammary carcinogenesis in rats; type: in vivo
[8] = Metabolism of ILG in the rat; type: in vivo; conditions: rat plasma after administration of ILG

Structure (SMILES): O=c1cc(-c2ccc(Br)cc2)oc2ccccc12 [4'-Bromoflavone, reference compound]
- GSH levels (H4IIE cells; H4IIE cells, 10 µM, positive control): significant increase in GSH levels

Structure (SMILES): O=C(/C=C/c1ccc(O)cc1)c1ccc(O)cc1O [ILG, 2′,4′,4-trihydroxychalcone]
- QR-1 activity ([1]; colon, end of in vivo study): significantly elevated
- QR-1 activity ([1]; liver or mammary gland tissues): no significant induction
- Concentration of ILG in liver tissue ([2]; 7.50 g/kg diet + DMBA): 2.56 ± 0.96 µg/g tissue
- Concentration of ILG in mammary tissue ([2]; 7.50 g/kg diet + DMBA): 0.044 ± 0.014 µg/g tissue
- Concentration of ILG in plasma ([2]; 7.50 g/kg diet + DMBA): 57.81 ± 19.65 ng/mL and 57.8 ± 19.6 ng/mL
- Concentration of ILG in liver tissue ([2]; 10.0 g/kg diet): 3.25 ± 1.38 µg/g tissue
- Concentration of ILG in mammary tissue ([2]; 10.0 g/kg diet): 0.094 ± 0.043 µg/g tissue
- Concentration of ILG in plasma ([2]; 10.0 g/kg diet): 142.2 ± 35.9 ng/mL
- Concentration of ILG in liver tissue ([2]; 10.0 g/kg diet + DMBA): 4.71 ± 1.64 µg/g tissue
- Concentration of ILG in mammary tissue ([2]; 10.0 g/kg diet + DMBA): 0.084 ± 0.040 µg/g tissue
- Concentration of ILG in plasma ([2]; 10.0 g/kg diet + DMBA): 134.6 ± 47.2 ng/mL
- GSH levels (GSH): significantly elevated only in the liver
- CD, induction of QR-1 activity [3]: 2 µM
- GST activity [4]: significantly elevated only in the liver
- dose giving significant increase of total GSH (H4IIE cells; rat hepatoma cells): ≥ 80 µM
- incidence of mammary tumors ([5]; after 120 days): little effect on the incidence of mammary tumors
- tumor latency ([5]; one week prior and one week after DMBA): increased tumor latency
- adverse effects [5]: no adverse effects were detected
- inhibition in carcinogen-treated mouse mammary organ culture assay [6]: 76%
- tumor latency ([7]; 7.5 and 10 g/kg diet during the entire study): increased tumor latency
- overall tumor incidence and multiplicity ([7]; 7.5 and 10 g/kg diet, after 84 days): increased the overall tumor incidence and multiplicity
- body weight ([7]; between the different groups, 7.5 and 10 g/kg diet): no significant differences in body weight

Structure (SMILES): O=C(/C=C/c1ccc(O)cc1)c1ccc(O[C@@H]2O[C@H](C(=O)O)[C@@H](O)[C@H](O)[C@H]2O)cc1O [MG5, 4′-glucuronosylisoliquiritigenin]
- relative abundance among the five glucuronides [8]: most abundant
